# Reference: ChEMBL document CHEMBL3792382, “Synthesis of new secretory phospholipase A2-inhibitory indole containing isoxazole derivatives as anti-inflammatory and anticancer agents” (Eur J Med Chem, 2016)
# Legend:
# [1] = Inhibition of human type 2A secretory PLA2 using diheptanoyl thio-PC as substrate after 15 mins by ELISA
# Method in brief: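 Type IIA sPLA2 from a commercial kit was incubated with inhibitor and diheptanoyl thio-PC substrate for 15 min. DTNB was then added and the thiol released by hydrolysis was read at 415 nm. Control wells held no inhibitor. % inhibition = (A control − A test)/A control × 100, and IC50 was taken from the dose-response; ursolic acid served as positive control.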
# [2] = tested on: MCF7; test: Antiproliferative activity against human MCF7 cells after 48 hrs by MTT assay; type: functional, cell-based; conditions: MCF7, 48 h
# Method in brief: (§1)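 Cells were grown in RPMI with 10% FCS, penicillin and streptomycin at 37 °C in humidified CO2. They were exposed to a range of concentrations for 48 h, then given MTT for 2 h at 37 °C. Formazan was dissolved in DMSO and absorbance read at 570 nm (reference 620 nm). IC50 was derived from the readings, with doxorubicin as positive control.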
# [3] = Antiproliferative activity against human DU145 cells after 48 hrs by MTT assay; type: functional, cell-based; conditions: DU-145, 48 h; method in brief: as §1
# [4] = tested on: Rattus norvegicus; test: Antiinflammatory activity against carrageenan-induced paw edema in Wistar albino rat model at 10 mg/kg, po administered 1 hr prior to carrageenan-challenge measured at 3rd hr by plethysmometer; type: functional
# Method in brief: (§2)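 Rats were dosed orally 1 h before subplantar injection of 0.1 ml 1% λ-carrageenan in saline into the left hind paw, with saline in the right paw. Vehicle controls received saline 1 ml/kg p.o.; ursolic acid served as positive control. Paw volume was read by mercury plethysmometer before injection and at 1, 2, 3, 4 and 6 h. Results are % edema inhibition versus vehicle, mean ± SEM, n = 3-6, one-way ANOVA.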
# [5] = Partition coefficient, logP of the compound; type: physicochemical; conditions: octanol/water
# [6] = tested on: Rattus norvegicus; test: Antiinflammatory activity against carrageenan-induced paw edema in Wistar albino rat model at 10 mg/kg, po administered 1 hr prior to carrageenan-challenge measured at 4th hr by plethysmometer; type: functional; method in brief: as §2
Compound,IC50 [1] [µM],IC50 [2] [µM],logP [5],IC50 [3] [µM],inhibition in vivo at 10 mg/kg [4] [%],inhibition in vivo at 10 mg/kg [6] [%]
Cc1ccc(-c2cc(CNCc3c[nH]c4ccc(Br)cc34)on2)cc1,27.3,–,4.67,–,–,–
COc1ccc(-c2cc(CNCc3c[nH]c4ccc(Br)cc34)on2)cc1,32.6,–,4.28,–,–,–
Brc1ccc2[nH]cc(CNCc3cc(-c4ccccc4)no3)c2c1,32.5,–,4.23,–,–,–
O=[N+]([O-])c1ccc(-c2cc(CNCc3c[nH]c4ccccc34)on2)cc1,25.6,–,3.4,–,–,–
Cc1ccc(-c2cc(CNCc3c[nH]c4ccc(C)cc34)on2)cc1,21.6,–,4.33,–,–,–
COc1ccc(-c2cc(CNCc3c[nH]c4ccc(C)cc34)on2)cc1,24.6,–,3.92,–,–,–
O=[N+]([O-])c1ccc(-c2cc(CNCc3c[nH]c4ccc(Br)cc34)on2)cc1,22.4,–,4.19,–,–,–
Cc1ccc2[nH]cc(CNCc3cc(-c4ccccc4)no3)c2c1,27.9,–,3.87,–,–,–
Cc1ccc2[nH]cc(CNCc3cc(-c4ccc([N+](=O)[O-])cc4)no3)c2c1,19.4,–,3.83,–,–,–
COc1cccc2c1C(=O)c1c(O)c3c(c(O)c1C2=O)C[C@@](O)(C(=O)CO)C[C@@H]3O[C@H]1C[C@H](N)[C@H](O)[C@H](C)O1 [DOXORUBICIN],–,–,–,4.75,–,–
C[C@H]1[C@H](C)CC[C@]2(C(=O)O)CC[C@]3(C)C(=CC[C@@H]4[C@@]5(C)CC[C@H](O)C(C)(C)[C@@H]5CC[C@]43C)[C@H]12 [URSOLIC ACID],12.6,–,–,–,73,75.2

# More lines, main results first:
IC50 [1] [µM],IC50 [2] [µM],logP [5],Compound,IC50 [3] [µM],inhibition in vivo at 10 mg/kg [4] [%],inhibition in vivo at 10 mg/kg [6] [%]
10.2,10,4.85,Cc1ccc2[nH]cc(CNCc3cc(-c4ccc(F)c(C(F)(F)F)c4)no3)c2c1,14.2,75.7,76.5
18.2,–,3.5,COc1ccc(-c2cc(CNCc3c[nH]c4ccccc34)on2)cc1,–,–,–
22.7,–,3.89,Cc1ccc(-c2cc(CNCc3c[nH]c4ccccc34)on2)cc1,–,–,–
21.5,–,4.43,Fc1ccc(-c2cc(CNCc3c[nH]c4ccccc34)on2)cc1C(F)(F)F,–,–,–
17.2,–,5.21,Fc1ccc(-c2cc(CNCc3c[nH]c4ccc(Br)cc34)on2)cc1C(F)(F)F,–,–,–
30.6,–,3.44,c1ccc(-c2cc(CNCc3c[nH]c4ccccc34)on2)cc1,–,–,–
